According to ChEMBL document CHEMBL3232983, “Discovery of 2-iminobenzimidazoles as potent hepatitis C virus inhibitors with a novel mechanism of action” (Eur J Med Chem, 2014):
Activity calls are given as the source filed them. The rule behind the calls is not given here.

Key:
[1] = Cytotoxicity against human HuH7 cells after 72 hrs by Hoechst 33342 staining-based confocal microscopic analysis; format: cell-based, Huh-7
Method in brief: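 Naïve Huh-7 cells in the HCVcc format were compound-treated for 2 h, then infected. Cytotoxicity was determined at 72 h post-infection. CC50 came from 10-point dose-response curves in duplicate with quadruplicate measurements, fitted by non-linear regression.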

[2] = test system: Hepatitis C virus; assay: Antiviral activity against cell culture derived Hepatitis C virus expressing NS5A-GFP fusion protein infected in human HuH7 cells assessed as infection rate preincubated for 2 hrs followed by viral inoculation measured after 72 hrs by HTS assay; format: functional, organism-based, Hepacivirus hominis; settings: Huh-7
Method in brief: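 Naïve Huh-7 cells were exposed to serially diluted compound and inoculated with cell-culture-adapted HCVcc 2 h later. Infection rate was read at 72 h post-infection. EC50 came from 10-point dose-response curves run in duplicate with quadruplicate measurements, fitted by non-linear regression.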

[3] = Selectivity index, ratio of CC50 for human HuH7 cells to EC50 for cell culture derived Hepatitis C virus; format: toxicity, cell-based, Huh-7; settings: read-out: Ratio CC50/EC50
Method in brief: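 SI is CC50/EC50. Both values come from the same HCVcc assay in naïve Huh-7 cells: compound added 2 h before HCVcc inoculation, infection and cytotoxicity read at 72 h. Each was derived from 10-point dose-response curves in duplicate with quadruplicate measurements.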

[4] = Half life in human liver microsomes at 2 uM; format: ADME
Method in brief: (§1)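 Compound at 2 µM final (0.02% DMSO) was incubated with 0.5 mg/mL liver microsomes in potassium phosphate buffer. Human microsomes were a mixed-gender pool of 200 donors; rat microsomes were from males. Half-life is reported in minutes.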

[5] = Half life in rat liver microsomes at 2 uM; format: ADME; method in brief: as §1
[6] = test system: Hepatitis C virus; assay: Antiviral activity against Hepatitis C virus infected in human HuH7.5 cells assessed as inhibition of viral RNA replication after 72 hrs; format: functional, organism-based; settings: Hepacivirus hominis; Huh-7
Method in brief: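 Transiently transfected Huh-7.5 producer cells carrying full-length HCV RNA genomes were plated and left overnight at 37 °C. They were then treated with increasing compound concentrations at 37 °C for 48 h and washed. Viral RNA replication and cytotoxicity in the producer cells were read at 72 h post compound treatment. Data were normalized to the 1% DMSO control, set as 0% inhibition.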

[7] = test system: Vesicular stomatitis virus; assay: Antiviral activity against Vesicular stomatitis virus pseudotyped particle expressing glycoproteins assessed as inhibition of viral attachment and internalization in human HuH7 cells at 3.3 uM preincubated for 1 hr followed by viral inoculation measured after 72 hrs GFP reporter gene assay; format: functional, organism-based; settings: Huh-7
Method in brief: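 Supernatant replaced at 12 h. At 72 h post inoculation, GFP expression was read by confocal microscopy at 20x. Data normalized to 1% DMSO control (0% inhibition). Triplicates with quadruple measurements (n = 12).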

[8] = test system: Hepatitis C virus; assay: Antiviral activity against Hepatitis C virus infected in human HuH7.5 cells assessed as reduction of secreted infectious viral particles incubated for 48 hrs followed by compound washout measured after 24 hrs; format: functional, organism-based; settings: Hepacivirus hominis; Huh-7
Method in brief: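 Supernatant-transfer (late-stage) assay. Transfected Huh-7.5 producer cells were treated with serially diluted compound at 37 °C for 48 h, then washed. Supernatant was collected 24 h after the wash, clarified by centrifugation and put onto naïve Huh-7 target cells. HCV RNA replication in the target cells was read at 72 h post inoculation and normalized to the 1% DMSO control (0% inhibition).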

[9] = test system: Hepatitis C virus; assay: Antiviral activity against Hepatitis C virus pseudotyped lentiviral particle expressing E1/E2 glycoproteins assessed as inhibition of viral attachment and internalization in human HuH7 cells at 3.3 uM preincubated for 1 hr followed by viral inoculation measured after 72 hrs GFP reporter gene assay; format: functional, organism-based; settings: Hepacivirus hominis, Huh-7
Method in brief: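 Huh-7 target cells were pretreated with 3.3 µM compound for 1 h. Supernatants were replaced at 12 h. GFP expression was scored by confocal microscopy at 72 h post inoculation and normalized to 1% DMSO. Triplicates with quadruple measurements (n = 12).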

Row | SMILES | CC50 at 72 h [1] [nM] | EC50 [2] [nM] | selectivity ratio [3] | half-life at 2 µM [4] [h] | half-life at 2 µM [5] [h] | inhibition [6] | inhibition [7] | Activity [8] | inhibition [9]
1 | CCc1cn2c3ccccc3n(CCOc3ccc(Cl)cc3)c2n1 | 20000 | 6000 | – | – | – | – | – | – | –
2 | CCc1ccc(Cn2c(=N)n(C)c3ccccc32)cc1 | 5800 | 460 | 12.6 | – | – | – | – | – | –
3 | Cn1c(=N)n(CC(=O)c2ccc(C(C)(C)C)cc2)c2ccccc21 | 8900 | 79 | 113 | – | – | – | – | – | –
4 | Cn1c(=NC#N)n(CCOc2ccc(Cl)cc2)c2ccc(Cl)c(Cl)c21 | > 20000 | > 20000 | – | – | – | – | – | – | –
5 | Cn1c(=N)n(CC(=O)c2ccc(Cl)cc2)c2ccccc21 | 20000 | 73 | 274 | – | – | – | – | – | –
6 | Clc1ccc(OCCN2C3=NCCN3c3ccccc32)cc1 | 20000 | 50 | – | – | – | – | – | – | –
7 | Cn1c(=N)n(CCOc2ccc(-c3ccccc3)cc2)c2ccccc21 | 3400 | 200 | 17 | – | – | – | – | – | –
8 | Br.Cc1ccc2c(c1)n(CCOc1ccc(Cl)cc1)c(=N)n2C | 10600 | 90 | 118 | > 1 | 0.3 | – | – | – | –
9 | Cn1c(=N)n(Cc2ccc(-c3ccccc3)cc2)c2ccccc21 | 2600 | 220 | 11.8 | – | – | – | – | – | –
10 | Br.Cn1c(=N)n(CCOc2ccc(Cl)cc2)c2c(Cl)cccc21 | 4300 | 9.7 | 443 | > 1 | 0.623 | – | – | – | –
11 | Br.Cc1ccc2c(c1)n(C)c(=N)n2CCOc1ccc(Cl)cc1 | 2900 | 1 | 2900 | > 1 | 0.145 | – | – | – | –
12 | Nc1nc2ccccc2n1CCOc1ccc(Cl)cc1 | 8900 | 4000 | – | – | – | – | – | – | –
13 | CCc1ccc(C(=O)Cn2c(=N)n(C)c3ccccc32)cc1 | 9500 | 380 | 25 | – | – | – | – | – | –
14 | Br.Cn1c(=N)n(CCOc2ccc(Cl)cc2)c2cc(Cl)ccc21 | 9840 | 40 | 246 | > 1 | > 1 | – | – | – | –
15 | Cn1c(=N)n(CCOc2ccc(C(C)(C)C)cc2)c2ccccc21 | 2800 | 45 | 62 | – | – | – | – | – | –
16 | Br.Cn1c(=N)n(CCOc2ccc(Cl)cc2)c2cccc(Cl)c21 | 1500 | 3.3 | 455 | > 1 | > 1 | – | – | – | –
17 | Br.Cn1c(=N)n(CCOc2ccc(Cl)cc2)c2ccc(Cl)cc21 | 4100 | 11 | 373 | > 1 | > 1 | – | – | – | –
18 | CCC(=O)Cn1c(=N)n(CCOc2ccc(Cl)cc2)c2ccccc21 | 8500 | 2300 | – | – | – | – | – | – | –
19 | Cn1c(=N)n(Cc2ccc(C(C)(C)C)cc2)c2ccccc21 | 5900 | 170 | 34.7 | – | – | – | – | – | –
20 | Br.Cn1c(=N)n(CCOc2ccc(Cl)cc2)c2ccccc21 | 7600 | 16 | 475 | > 1 | 0.225 | Active | inactive | Dose-dependent effect | Active
21 | Br.Cc1cccc2c1n(C)c(=N)n2CCOc1ccc(Cl)cc1 | 15000 | 130 | 115 | > 1 | 0.41 | – | – | – | –
22 | CCc1ccc(OCCn2c(=N)n(C)c3ccccc32)cc1 | 8900 | 50 | 178 | – | – | – | – | – | –
23 | Cn1c(=N)n(CC(=O)c2ccc3ccccc3c2)c2ccccc21 | 4500 | 340 | 13 | – | – | – | – | – | –
